# Results from PubChem BioAssay.
# Activity calls are given as the source filed them.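 How the source made its calls, unless noted: active means a full or partial loss of lipid-probe fluorescence in the fish gall bladder, intestine or both, judged by eye; inactive means no fluorescence loss, or compound toxic to the fish.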
# Assays:
# [1] = inhibitors of TNFa-induced NFkB p65 translocation, primary screen, imaging, HUVEC, MLSMR starter and 10KST1 sets (AID 438;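 active means inhibition above 20% together with a positive visual image hit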;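 further: compound added about 3h40 before a 20 min TNFalpha stimulation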;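 on inhibition: signal is the nuclear over cytoplasmic p65 intensity ratio per well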); details: HUVEC TNFa-induced p65 nuclear translocation; cell count: measured here: nuclei count (cytotoxicity indicator), at 2.08 µM; inhibition: at 2 µM, stronger effect = higher value, 0% TNFa-plus-vehicle, 100% no-TNFa wells
# [2] = reduction of polyQ htt aggregates in cells – imaging, exon1htt(103Q)mCFP cells, high-content imaging, primary screen (AID 483;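 active means visual image review flags a hit and inhibition of aggregation exceeds 20%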;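 further: compound exposure lasted 3 days before fixation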;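 on nuclei count: percent of the per-plate median nuclei count of sample wells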); details: exon1htt(103Q)mCFP cell line, aggregate imaging, at 2 µM; inhibition of aggregation: stronger effect = higher value; nuclei count: measured here: cell count, toxicity
# [3] = endothelial E-selectin expression blockers – imaging, HUVEC, immunofluorescence, MLSMR starter and 10KST1 sets, primary screen (AID 487;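 active means visually confirmed hit in the image check and inhibition above 20%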;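 on inhibition: signal is fraction of cell area covered by stained E-selectin grains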;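 on nuclei count: 100% = median nuclei count of all wells on the same plate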); details: HUVEC TNFalpha-induced E-selectin immunofluorescence imaging, at 2 µM; inhibition: stronger effect = higher value; nuclei count: measured here: cell number, toxicity
# [4] = molecular target: Voltage-gated potassium channel subunit beta-2 (Rattus norvegicus) (UniProt P62483); assay: inhibitors of rat Kvbeta2 reductase activity – biochemical, NADPH fluorescence, primary screen (AID 622;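 active means fluorescence slope higher than the sample average by over 3 SD, cut at about -0.22 in these data, passing the limit was not always enough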;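 further: slope of raw intensity against log time taken from 70 to 1610 s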); details: recombinant KvBeta, 4-cyanobenzaldehyde reduction, at 10 µM, stronger effect = higher value
# [5] = molecular target: Voltage-gated potassium channel subunit beta-2 (Rattus norvegicus) (UniProt P62483); assay: enhancers of rat Kvbeta2 NADPH turnover – biochemical, NADPH fluorescence, primary screen (AID 623;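 active means NADPH fluorescence slope more negative than the mean of all samples by about 3 SD, 99.7% confidence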;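 further: fluorescence intensity change per second fitted from 20 to 320 s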); details: Recombinant KvBeta, NADPH fluorescence decrease slope, 10 min; at 10 µM; stronger effect = lower value
# [6] = molecular target: Alpha-2C adrenergic receptor (Homo sapiens) (UniProt P18825); assay: compounds altering alpha2C-coupled GIRK flux – cell-based, HEK293 alpha2C/GIRK1/2, thallium flux, primary screen (AID 624;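 active means fluorescence slope after compound addition differing from the mean of all screened samples at 99.7% confidence, in either direction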;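 further: slope of fluorescence ratio to pre-addition baseline per second over 15 to 24 s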); details: thallium flux BTC fluorescence, at 10 µM, actives lie on both sides
# [7] = inhibitors of larval lipid processing in zebrafish, primary screen, whole organism, PED6 fluorescence, gall bladder and intestine (AID 686); details: Zebrafish larvae PED6 lipid processing, fluorescence scoring; screened at 20 µM (by protocol);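 further: larvae 5 to 7 days old with five fish per well; signal comes from phospholipase A2 cleavage of quenched PED6 carried via bile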
# Procedure, shortened: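 Incubation: overnight exposure of larvae to compound plus PED6 / Test system: live zebrafish larvae aged 5-7 days, whole organism / Amount: 5 larvae per well / Read-out basis: visual per-well fluorescence inhibition score / Signal: visual fluorescence microscopy scoring of gall bladder, gut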
# [8] = blockers of RIG-like receptor reporter activation – cell-based, Sendai virus stimulus, luciferase, 10K MLSCN set, TLR/RLR signaling modifier project, primary screen (AID 602276;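 active means inhibition at or above 50% at 10 µM; inactive means inhibition below 50%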;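 further: firefly luciferase from ISG56 promoter only with Renilla not read in this screen; 0% = Sendai virus plus DMSO and 100% = medium plus DMSO without virus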); details: HEK293 RL24 IRF3 luciferase reporter, at 10 µM, stronger effect = higher value
# [9] = TLR3 IRF3 reporter activation blockers – cell-based, poly I:C stimulus, luciferase, 10K MLSCN set, primary screen (AID 602277;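 active means inhibition of the reporter signal at or above 50%; inactive means inhibition below 50%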); details: HEK293-TLR3 RL24 IRF3 luciferase reporter, at 10 µM, stronger effect = higher value
# Alpha-2C adrenergic receptor (Homo sapiens), sequence (P18825 whole entry, looked up): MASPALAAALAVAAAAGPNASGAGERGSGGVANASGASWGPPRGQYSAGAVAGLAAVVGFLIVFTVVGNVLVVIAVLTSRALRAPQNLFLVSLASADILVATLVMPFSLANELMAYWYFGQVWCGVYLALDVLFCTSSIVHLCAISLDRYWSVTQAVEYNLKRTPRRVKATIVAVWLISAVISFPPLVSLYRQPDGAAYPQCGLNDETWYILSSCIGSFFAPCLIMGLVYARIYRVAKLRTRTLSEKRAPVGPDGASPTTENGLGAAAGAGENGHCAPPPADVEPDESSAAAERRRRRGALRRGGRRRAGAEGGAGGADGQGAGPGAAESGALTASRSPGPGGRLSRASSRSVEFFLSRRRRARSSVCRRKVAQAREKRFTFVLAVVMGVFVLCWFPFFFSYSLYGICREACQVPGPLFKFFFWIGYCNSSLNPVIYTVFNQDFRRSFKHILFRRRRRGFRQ
# Voltage-gated potassium channel subunit beta-2 (Rattus norvegicus), sequence (P62483 whole entry, looked up): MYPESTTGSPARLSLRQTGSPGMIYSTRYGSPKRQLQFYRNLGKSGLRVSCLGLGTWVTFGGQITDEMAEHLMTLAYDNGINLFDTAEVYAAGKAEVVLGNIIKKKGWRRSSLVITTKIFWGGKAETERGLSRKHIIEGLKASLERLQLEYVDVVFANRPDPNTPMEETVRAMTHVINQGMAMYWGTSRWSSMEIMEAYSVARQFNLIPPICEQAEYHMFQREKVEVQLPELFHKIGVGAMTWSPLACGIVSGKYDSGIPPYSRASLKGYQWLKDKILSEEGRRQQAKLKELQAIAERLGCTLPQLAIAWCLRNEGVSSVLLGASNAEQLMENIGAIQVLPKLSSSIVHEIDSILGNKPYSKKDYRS
Compound,cell count [1],inhibition [1],inhibition of aggregation [2],nuclei count [2],inhibition [3],nuclei count [3],fluorescence slope [4],NADPH fluorescence slope [5],slope [6],outcome [7],inhibition [8],inhibition [9]
O=C(Nc1cccnc1)c1cc2c(ccc3ccccc32)o1,489,8.1% (inactive),-7.4% (inactive),104%,-160% (inactive),140%,-0.355 (inactive),-4.5e-05 (inactive),0.00441 (inactive),inactive,-38.2% (inactive),-135% (inactive)
O=C(CN1CCN(Cc2ccc3c(c2)OCO3)CC1)N1CCc2[nH]c3ccc(F)cc3c2C1,687,13.9% (inactive),6.4% (inactive),96.6%,34.4% (inactive),101%,-0.409 (inactive),-6.8e-05 (inactive),0.00435 (inactive),inactive,12% (inactive),4.08% (inactive)
Cc1cc(C)nc(N2CCC(C(=O)Nc3ccc(Oc4ccccc4)cc3)CC2)n1,706,-15% (inactive),-11% (inactive),122%,-54.3% (inactive),116%,-0.432 (inactive),-5.6e-05 (inactive),0.00595 (inactive),inactive,13% (inactive),11% (inactive)
CCCNC(=O)N1CCN(S(=O)(=O)c2ccc(C)c(C)c2)CC1,412,-0.4% (inactive),-16.1% (inactive),105%,-28.8% (inactive),103%,-0.486 (inactive),-5.4e-05 (inactive),0.00557 (inactive),inactive,-6.27% (inactive),-8.98% (inactive)
O=C(OC1CCc2ccccc2C1=O)c1ccccc1O (centres undefined),304,3.8% (inactive),-0.1% (inactive),100%,-86.8% (inactive),106%,-0.386 (inactive),-5.3e-05 (inactive),0.00569 (inactive),inactive,-5.07% (inactive),-40.5% (inactive)
N#CCC(=O)Nc1ncn(Cc2ccccc2Cl)n1,273,-2.5% (inactive),-6% (inactive),87.3%,-51.5% (inactive),105%,-0.456 (inactive),1.5e-06 (inactive),0.00405 (inactive),inactive,-5.79% (inactive),4.42% (inactive)
Cc1ccc(S(=O)(=O)N2CCN(C(=O)N3CCOCC3)C2C)cc1 (centres undefined),469,7.3% (inactive),12.7% (inactive),102%,-48.1% (inactive),108%,-0.439 (inactive),-5.1e-05 (inactive),0.00556 (inactive),inactive,11.8% (inactive),45.8% (inactive)
Cc1cnc(NC(=O)CSc2nnc(-c3ccccc3)n2Cc2ccccc2)s1,682,-5.5% (inactive),14.8% (inactive),102%,-19.9% (inactive),105%,-0.493 (inactive),5.3e-05 (inactive),0.00426 (inactive),inactive,-3.73% (inactive),-7.1% (inactive)
CCN1C(=O)/C(=C/N(C)c2ccccc2)OC1=S,592,-12.2% (inactive),12.1% (inactive),84.4%,34.8% (inactive),93.7%,-0.469 (inactive),-5.3e-05 (inactive),0.00485 (inactive),inactive,-11.5% (inactive),-64.8% (inactive)
Cc1cccc(OCC(=O)Nc2cc(C)ccc2O)c1,311,0.5% (inactive),-9.5% (inactive),95.3%,-15.1% (inactive),87.8%,-0.446 (inactive),-2.2e-05 (inactive),0.00484 (inactive),inactive,10.8% (inactive),15.6% (inactive)
CSCCC(NC(=O)CCN1C(=O)c2ccccc2C1=O)C(=O)O (centres undefined),366,1.8% (inactive),-10.9% (inactive),99.7%,-76.8% (inactive),110%,-0.411 (inactive),2e-07 (inactive),0.00495 (inactive),inactive,15.7% (inactive),19.3% (inactive)
CC(C(=O)NC(=O)NC1CCCCC1)N1CCN(c2ccccn2)CC1 (centres undefined),611,-16.9% (inactive),8.1% (inactive),107%,0.2% (inactive),134%,-0.397 (inactive),-4.4e-05 (inactive),0.00612 (inactive),inactive,5.51% (inactive),9.31% (inactive)
COc1ccc2cc(C#N)c(N3CCN(Cc4nnnn4CCC(C)C)CC3)nc2c1,363,7% (inactive),20.7% (inactive),85.8%,-5.8% (inactive),78.1%,-0.379 (inactive),-3.8e-05 (inactive),0.00501 (inactive),inactive,12.8% (inactive),-2.3% (inactive)
CNC(=O)OC(C)CNS(=O)(=O)c1ccc(C)cc1 (centres undefined),441,9.8% (inactive),5.2% (inactive),103%,-36.3% (inactive),118%,-0.433 (inactive),-4.1e-05 (inactive),0.00412 (inactive),inactive,19.5% (inactive),17.5% (inactive)
O=C(CN1CCN(c2ccc(F)cc2)CC1)OCc1ccccc1,662,11.1% (inactive),-6.3% (inactive),102%,5.8% (inactive),118%,-0.356 (inactive),-6.7e-05 (inactive),0.00472 (inactive),inactive,6.81% (inactive),6.58% (inactive)
CCOc1ccccc1C(=O)Nn1c(C2CCC2)nc2ccccc2c1=O,292,-14% (inactive),-21.7% (inactive),7.3%,-38.2% (inactive),98.8%,-0.467 (inactive),-5.5e-05 (inactive),0.00459 (inactive),inactive,20.9% (inactive),37.7% (inactive)
O=C(CSc1nc2ccccc2o1)N1CCN(C(=O)c2ccco2)CC1,595,-11.5% (inactive),9.6% (inactive),102%,-19.5% (inactive),99.6%,-0.376 (inactive),-5.7e-05 (inactive),0.00634 (inactive),inactive,3.77% (inactive),3.76% (inactive)
O=C(CSc1n[nH]c(=O)[nH]c1=O)c1ccccc1,486,-5.6% (inactive),6.7% (inactive),82%,-33.2% (inactive),99.8%,-0.34 (inactive),-4e-05 (inactive),0.00685 (inactive),inactive,1.37% (inactive),0.379% (inactive)
COCCn1nnnc1SCC(=O)N1CCCCC1,344,1.6% (inactive),4.1% (inactive),102%,6.2% (inactive),121%,-0.49 (inactive),-9.6e-06 (inactive),0.00458 (inactive),inactive,17.3% (inactive),14% (inactive)
CCNc1ccc(S(=O)(=O)C(F)(F)F)cc1NC(=O)C12CCC(CC1)C2,380,2.5% (inactive),-4.3% (inactive),108%,-30.6% (inactive),101%,-0.481 (inactive),-3.1e-05 (inactive),0.0047 (inactive),inactive,-90% (inactive),99.7% (active)
CC(=O)Nc1ccccc1OCC(=O)c1cc(C)n(Cc2cccs2)c1C,425,-2% (inactive),-13.7% (inactive),45.4%,-54.1% (inactive),107%,-0.475 (inactive),-4.2e-05 (inactive),0.00662 (inactive),inactive; toxic,49.5% (inactive),-26.5% (inactive)
Cc1cc(C(=O)Nc2c(C)n(C)n(-c3ccccc3)c2=O)c(C)o1,330,-1.4% (inactive),5.3% (inactive),101%,2% (inactive),100%,-0.412 (inactive),-7.3e-05 (inactive),0.00524 (inactive),inactive,17% (inactive),14.7% (inactive)
O=C(NCCCN1CCN(c2cccc(Cl)c2)CC1)c1ccc(N2CCCC2=O)cc1,763,-10% (inactive),11.5% (inactive),97.9%,46.9% (inactive),105%,-0.479 (inactive),-5.9e-05 (inactive),0.00509 (inactive),inactive,10.3% (inactive),0.162% (inactive)
Cc1ccc(S(=O)(=O)N2CCCN(S(=O)(=O)C3CCS(=O)(=O)C3)CC2)cc1 (centres undefined),455,2.4% (inactive),-22.7% (inactive),111%,-102% (inactive),129%,-0.366 (inactive),-4.2e-05 (inactive),0.00596 (inactive),inactive,12.7% (inactive),14% (inactive)
N#CCc1ccc(NC(=O)Nc2cccc(Cl)c2)cc1,321,-8.6% (inactive),-19.9% (inactive),85.4%,-112% (inactive),137%,-0.46 (inactive),-5.6e-05 (inactive),0.00505 (inactive),inactive,-26.8% (inactive),-62.7% (inactive)
CN1CCN(c2ccc(Cl)cc2NC(=O)c2cccc(S(=O)(=O)N(C)C)c2)CC1,378,0.5% (inactive),-6.9% (inactive),133%,14.4% (inactive),88.8%,-0.373 (inactive),-2e-05 (inactive),0.00491 (inactive),inactive,6.8% (inactive),12.4% (inactive)
Cc1cc(C)cc(NC(=O)CN(C)S(=O)(=O)c2cnc[nH]2)c1,484,8.7% (inactive),-24% (inactive),110%,0.4% (inactive),100%,-0.406 (inactive),-3.6e-05 (inactive),0.00489 (inactive),inactive,1.14% (inactive),2.32% (inactive)
